Legend:
[1] = system: Rattus norvegicus; assay: Bradycardic activity was evaluated in an anesthetized rat model as percent heart rate(beats/min) reduction 5 min after iv injection of 5 mg/kg; type: functional
Procedure, shortened: (§1)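 Male Chbb:THOM rats, 200-250 g, anesthetized with pentobarbital sodium 50 mg/kg ip, with the trachea cannulated and artificial respiration given. Heart rate was recorded continuously by an ECG-triggered beat-to-beat tachograph before and at 5 and 20 min after a single iv injection of 5 mg/kg. Values are % change from pre-dose, reported ± SEM.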

[2] = species: Rattus norvegicus; assay: Ratio of heart rate reduction to mean arterial blood pressure reduction; type: functional
Procedure, shortened: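 Selectivity parameter S: the % heart-rate reduction divided by the % mean arterial pressure reduction, both read 5 min after 5 mg/kg iv in anesthetized, ventilated male Chbb:THOM rats. Heart rate came from an ECG-triggered tachograph and pressure from a carotid cannula.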

[3] = species: Rattus norvegicus; assay: Delta HR ratio measured as the ratio of delta HR(20 min)/delta HR (5 min); type: functional
Procedure, shortened: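 Duration-of-action index: the % heart-rate reduction at 20 min divided by that at 5 min after 5 mg/kg iv. Rats were male Chbb:THOM, pentobarbital-anesthetized and ventilated, with heart rate taken from an ECG-triggered tachograph.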

[4] = system: Rattus norvegicus; assay: Hypotensive activity was evaluated in an anesthetized rat model as percent mean aortic blood pressure(mm hg) reduction 5 min after iv injection of 5 mg/kg; type: functional, Artery
Procedure, shortened: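 In pentobarbital-anesthetized (50 mg/kg ip), artificially ventilated male Chbb:THOM rats (200-250 g), mean aortic pressure was measured through a carotid artery cannula connected to an electromechanical transducer. Readings were taken before and 5 min after 5 mg/kg iv. Values are % change from baseline, ± SEM.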

[5] = system: Rattus norvegicus; assay: Bradycardic activity was evaluated in an anesthetized rat model as percent heart rate(beats/min) reduction 20 min after iv injection of 5 mg/kg; type: functional; procedure, shortened: as §1

| Structure (SMILES) | Delta HR [1] [%] | Selectivity [2] | Ratio [3] | Delta MAP [4] [%] | Delta HR [5] [%] |
| --- | --- | --- | --- | --- | --- |
| COc1cc2c(cc1OC)CC(=O)N(CCCN(C)CCc1ccco1)CC2 | -12 | 0.23 | 0.92 | -52 | -11 |
| COc1ccc2[nH]cc(CCN(C)CCCN3CCc4cc(OC)c(OC)cc4CC3=O)c2c1 | -32 | 1.8 | 0.92 | -18 | -29 |
| COc1cc2c(cc1OC)CC(=O)N(CCCN(C)CCc1csc3c1CCCC3)CC2 | -69 | 1.6 | 0.8 | -43 | -55 |
| COc1cc2c(cc1OC)CC(=O)N(CCCN(C)CCc1c[nH]c3ccc(OCc4ccccc4)cc13)CC2 | -49 | 1.1 | 0.93 | -45 | -46 |
| COc1cc2c(cc1OC)CC(=O)N(CCCN(C)CCCCCc1cccs1)CC2 | -68 | 4.4 | 0.53 | -15 | -36 |
| COc1cc2c(cc1OC)CC(=O)N(CCCN(C)CCc1csc3ccc(C)cc13)CC2 | -51 | 1.4 | 0.75 | -36 | -38 |
| COc1cc2c(cc1OC)CC(=O)N(CCCN(C)CCc1cc(C)sc1C)CC2 | -61 | 1.7 | 0.65 | -36 | -40 |
| COc1cc2c(cc1OC)CC(=O)N(CCCN(C)CCc1csc3ccccc13)CC2 | -66 | 1.2 | 0.78 | -55 | -51 |
| COc1cc2c(cc1OC)CC(=O)N(CCCN(C)CCCCCCc1cccs1)CC2 | -53 | 2 | 0.4 | -26 | -21 |
| COc1cc2c(cc1OC)CC(=O)N(CCCN(C)CCCc1ccco1)CC2 | -19 | 0.31 | 0.95 | -61 | -18 |
| COc1cc2c(cc1OC)CC(=O)N(CCCN(C)CCc1cccs1)CC2 | -28 | 0.82 | 0.56 | -34 | -16 |
| COc1cc2c(cc1OC)CC(=O)N(CCCN(C)CCc1c[nH]c3ccc(O)cc13)CC2 | -49 | 1.8 | 0.49 | -27 | -24 |
| COc1cc2c(cc1OC)CC(=O)N(CCCN(C)CCCc1cccs1)CC2 | -40 | 2 | 0.48 | -20 | -19 |
| COc1cc2c(cc1OC)CC(=O)N(CCCN(C)CCc1csc3cc(OC)c(OC)cc13)CC2 | -24 | 1.4 | 0.71 | -17 | -17 |
| COc1ccc2c(CCN(C)CCCN3CCc4cc(OC)c(OC)cc4CC3=O)coc2c1 | -59 | 1.7 | 0.58 | -35 | -34 |
| COc1cc2c(cc1OC)CC(=O)N(CCCN(C)Cc1csc3ccccc13)CC2 | -18 | 0.66 | 0.4 | -27 | -7 |

| Structure (SMILES) | Delta HR [1] [%] | Selectivity [2] | Ratio [3] | Delta MAP [4] [%] | Delta HR [5] [%] |
| --- | --- | --- | --- | --- | --- |
| COc1cc2c(cc1OC)CC(=O)N(CCCN(C)CCCCc1cccs1)CC2 | -61 | 2.3 | 0.39 | -2 | -24 |
| COc1cc2c(cc1OC)CC(=O)N(CCCN(C)CCc1csc3cccc(OC)c13)CC2 | -34 | 1.6 | 0.72 | -21 | -24 |
| COc1cc2c(cc1OC)CC(=O)N(CCCN(C)CCc1coc3cccc(OC)c13)CC2 | -31 | 3.9 | 0.45 | -8 | -14 |
| COc1cc2c(cc1OC)CC(=O)N(CCCN(C)CCc1csc3cc(O)ccc13)CC2 | -50 | 1.7 | 0.74 | -29 | -37 |
| COc1cc2c(cc1OC)CC(=O)N(CCCN(C)CCc1csc3cc(OS(C)(=O)=O)ccc13)CC2 | -50 | 2.4 | 0.8 | -21 | -40 |
| COc1cc2c(cc1OC)CC(=O)N(CCCN(C)CCc1coc3ccccc13)CC2 | -54 | 1.4 | 0.72 | -39 | -39 |
| COc1cc2c(cc1OC)CC(=O)N(CCCN(C)CCCc1c[nH]c3ccccc13)CC2 | -62 | 1.8 | 0.76 | -34 | -47 |
| COc1cc2c(cc1OC)CC(=O)N(CCCN(C)CCc1csc3ccc(Br)cc13)CC2 | -50 | 1.2 | 0.34 | -41 | -17 |
| COc1cc2c(cc1OC)CC(=O)N(CCCN(C)CCc1cn(C)c3ccccc13)CC2 | -50 | 2.3 | 0.74 | -22 | -37 |
| COc1cc2c(cc1OC)CC(=O)N(CCCN(C)CCc1cc3ccccc3o1)CC2 | -67 | 1.7 | 0.67 | -39 | -45 |
| COc1cc2c(cc1OC)CC(=O)N(CCCN(C)CCc1c[nH]c3ccccc13)CC2 | -50 | 2.2 | 0.73 | -23 | -36 |
| COc1cc2c(cc1OC)CC(=O)N(CCCN(C)CCc1cccn1C)CC2 | -30 | 1.7 | 0.59 | -18 | -18 |
| COc1cc2c(cc1OC)CC(=O)N(CCCN(C)CCc1cccnc1)CC2 | -12 | 1.1 | 1.5 | -11 | -18 |
| COc1cc2c(cc1OC)CC(=O)N(CCCN(C)CCc1c[nH]c3ccc(Br)cc13)CC2 | -33 | 0.98 | 0.82 | -34 | -27 |
| COc1ccc(CCN(C)CCCN2CCc3cc(OC)c(OC)cc3CC2=O)cc1OC [ZATEBRADINE] | -56 | 2.6 | 0.83 | -21 | -46 |
| COc1cc2c(cc1OC)CC(=O)N(CCCN(C)CCCc1csc3ccccc13)CC2 | -65 | 1.4 | 0.69 | -46 | -45 |

Source: ChEMBL document CHEMBL1125645, “Specific bradycardic agents. 2. Heteroaromatic modifications in the side chain of specific bradycardic benzazepinones: chemistry, pharmacology, and structure-activity relationships” (1991)
